Data reported in ChEMBL document CHEMBL3352378, “Novel carbazole inhibits phospho-STAT3 through induction of protein-tyrosine phosphatase PTPN6” (J Med Chem, 2014).
Active and inactive are the calls of the source. No cut-off for these calls is given here.

How the values were obtained:
Assay type in all cases: cell-based
[1] = molecular target: Signal transducer and activator of transcription 3 (Homo sapiens) (UniProt P40763); assay: Inhibition of STAT3C-mediated transcription in human Hs578T cells at 1 uM after 24 hrs by luciferase reporter gene assay; conditions: Hs-578T
How it was run: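 HS578T cells co-transfected with a constitutively active STAT3 (STAT3C) expression vector and the APRE-Luc reporter. Treated at 1 μM for 24 h, with JAK2 inhibitor AZD1480 for comparison. Luciferase measured; mean ± SD of triplicates.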

[2] = molecular target: Tyrosine-protein phosphatase non-receptor type 6 (Homo sapiens) (UniProt P29350); assay: Induction of PTPN6 in human Hs578T cells assessed as inhibition of STAT3 phosphorylation at 3 uM after 16 hrs by Western blotting analysis in presence of pervanadate; conditions: Hs-578T
How it was run: (§1)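 HS578T and SUM149PT cells treated for 16 h without or with increasing pervanadate as a phosphatase inhibitor; JAK1/2 inhibitor CP690550 run in parallel. Lysates immunoblotted for phospho-STAT3 (Y705), with β-actin as loading control.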

[3] = molecular target: Tyrosine-protein phosphatase non-receptor type 6 (Homo sapiens) (UniProt P29350); assay: Induction of PTPN6 in human SUM149PT cells assessed as inhibition of STAT3 phosphorylation at 3 uM after 16 hrs by Western blotting analysis in presence of pervanadate; how it was run: as §1

Chain of Tyrosine-protein phosphatase non-receptor type 6 (Homo sapiens) (P29350 whole entry): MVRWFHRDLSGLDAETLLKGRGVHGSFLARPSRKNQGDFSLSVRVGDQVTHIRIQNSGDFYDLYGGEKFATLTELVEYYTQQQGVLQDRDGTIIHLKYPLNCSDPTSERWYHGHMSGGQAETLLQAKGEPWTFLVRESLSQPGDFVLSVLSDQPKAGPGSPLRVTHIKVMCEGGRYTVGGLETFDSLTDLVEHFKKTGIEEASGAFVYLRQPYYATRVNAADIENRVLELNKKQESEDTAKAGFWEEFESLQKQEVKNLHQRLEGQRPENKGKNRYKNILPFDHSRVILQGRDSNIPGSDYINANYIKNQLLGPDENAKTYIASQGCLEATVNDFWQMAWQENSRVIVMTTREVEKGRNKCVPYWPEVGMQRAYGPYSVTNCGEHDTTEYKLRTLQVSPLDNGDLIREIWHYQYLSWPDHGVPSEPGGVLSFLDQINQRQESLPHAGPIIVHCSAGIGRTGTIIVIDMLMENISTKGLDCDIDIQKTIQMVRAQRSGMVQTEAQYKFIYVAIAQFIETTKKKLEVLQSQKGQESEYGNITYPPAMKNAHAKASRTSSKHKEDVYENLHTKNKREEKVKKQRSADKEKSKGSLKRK
Chain of Signal transducer and activator of transcription 3 (Homo sapiens) (P40763 whole entry): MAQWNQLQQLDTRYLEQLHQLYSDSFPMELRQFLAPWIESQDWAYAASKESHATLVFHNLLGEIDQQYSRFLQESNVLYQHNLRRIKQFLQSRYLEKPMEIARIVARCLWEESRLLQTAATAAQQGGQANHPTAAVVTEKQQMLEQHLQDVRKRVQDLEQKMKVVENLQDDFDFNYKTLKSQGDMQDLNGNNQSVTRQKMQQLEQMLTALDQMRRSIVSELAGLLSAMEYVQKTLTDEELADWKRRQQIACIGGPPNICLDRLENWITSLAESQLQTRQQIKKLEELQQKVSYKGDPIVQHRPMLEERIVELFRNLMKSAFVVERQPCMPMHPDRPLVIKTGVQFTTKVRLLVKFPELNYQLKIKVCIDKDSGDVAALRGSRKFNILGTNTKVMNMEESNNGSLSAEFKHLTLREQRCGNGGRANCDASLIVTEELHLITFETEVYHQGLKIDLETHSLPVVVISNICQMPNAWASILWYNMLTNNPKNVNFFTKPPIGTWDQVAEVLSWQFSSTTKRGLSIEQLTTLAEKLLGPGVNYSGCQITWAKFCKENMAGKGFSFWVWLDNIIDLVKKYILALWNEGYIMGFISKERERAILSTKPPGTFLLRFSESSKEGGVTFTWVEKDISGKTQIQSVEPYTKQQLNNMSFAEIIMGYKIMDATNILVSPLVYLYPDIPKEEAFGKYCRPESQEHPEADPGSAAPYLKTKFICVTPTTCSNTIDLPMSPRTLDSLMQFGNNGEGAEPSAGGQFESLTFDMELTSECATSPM

inhibition [1]	inhibition [2]	inhibition [3]	SMILES
Active			Cc1cc(Nc2nc(N[C@@H](C)c3ncc(F)cn3)ncc2Cl)[nH]n1
	Active	Active	C[C@@H]1CCN(C(=O)CC#N)C[C@@H]1N(C)c1ncnc2[nH]ccc12
